Activity calls are given as the source filed them. The calls are words filed in the database; no cut-off is given here.
How the values were obtained:
[1] = target: T1, Adenosine receptor A2b (Homo sapiens) (UniProt P29275); experiment: Binding affinity to human Adenosine A2B receptor expressed in yeast cells coexpressed with GPA1/Galphas; type: cell-based
T1 sequence (whole entry): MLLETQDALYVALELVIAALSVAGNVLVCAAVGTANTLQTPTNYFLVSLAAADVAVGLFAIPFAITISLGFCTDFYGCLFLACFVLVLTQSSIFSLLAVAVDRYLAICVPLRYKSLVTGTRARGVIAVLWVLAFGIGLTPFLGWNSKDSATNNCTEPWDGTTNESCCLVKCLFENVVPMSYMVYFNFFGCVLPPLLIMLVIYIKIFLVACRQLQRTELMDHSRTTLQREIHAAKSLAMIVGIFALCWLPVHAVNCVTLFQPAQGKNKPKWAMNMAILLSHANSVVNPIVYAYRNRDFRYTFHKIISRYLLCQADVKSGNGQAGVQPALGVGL
In short: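 pKA is derived by non-linear regression of the operational model of agonism applied to 16 h yeast FUS1-lacZ concentration-response data, with A2BR coupled to the GPA1/Gαs chimera.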

[2] = target: T1, Adenosine receptor A2b (Homo sapiens); experiment: Agonist activity at human Adenosine A2B receptor expressed in yeast cells coexpressed with chimeric GPA1/Galphas after 16 hrs by beta-galactosidase reporter gene assay relative to NECA; type: cell-based
In short: (§1)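 Yeast (Δfar1, FUS1-lacZ) express A2BR from the GAPDH promoter alongside Gpa1p/Gαs chimera. The OD600 is 0.02 and compound is added in 1% v/v DMSO for 16 h at 30°C. β-Galactosidase is read with ONPG at OD430, normalised as (OD430−OD620)/OD620. […] Three-parameter logistic fit gives EC50 and Emax. Data are from 5-8 independent experiments.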

[3] = target: T2, Adenosine receptor A1 (Homo sapiens) (UniProt P30542)
T2 sequence (whole entry): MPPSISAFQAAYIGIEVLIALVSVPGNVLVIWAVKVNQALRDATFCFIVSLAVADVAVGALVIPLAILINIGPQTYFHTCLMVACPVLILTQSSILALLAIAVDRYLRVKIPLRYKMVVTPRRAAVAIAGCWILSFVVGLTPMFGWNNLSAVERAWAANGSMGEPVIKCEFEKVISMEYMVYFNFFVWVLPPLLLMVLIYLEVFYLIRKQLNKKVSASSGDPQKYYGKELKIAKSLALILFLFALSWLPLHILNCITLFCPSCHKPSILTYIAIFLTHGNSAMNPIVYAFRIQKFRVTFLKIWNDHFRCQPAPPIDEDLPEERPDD

[4] = target: T3, Adenosine receptor A3 (Homo sapiens) (UniProt P0DMS8); experiment: Agonist activity at human Adenosine A3 receptor transfected in CHO-K1 cells assessed as inhibition of forskolin-stimulated cAMP production after 30 mins by multimode microplate reader analysis relative to total forskolin; type: functional, cell-based; set-up: concentration or dose not given beside the values
T3 sequence (whole entry): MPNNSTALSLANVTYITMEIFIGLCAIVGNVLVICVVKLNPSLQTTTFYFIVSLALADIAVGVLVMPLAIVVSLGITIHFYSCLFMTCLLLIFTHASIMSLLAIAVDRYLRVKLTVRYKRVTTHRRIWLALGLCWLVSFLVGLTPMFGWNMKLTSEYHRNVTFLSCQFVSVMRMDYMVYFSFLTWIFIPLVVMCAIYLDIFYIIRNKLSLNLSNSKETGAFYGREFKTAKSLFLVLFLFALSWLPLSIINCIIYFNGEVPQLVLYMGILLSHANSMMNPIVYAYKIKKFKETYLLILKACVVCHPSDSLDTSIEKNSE
In short: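 CHO-K1 cells are transiently transfected with receptor (2 µg DNA, FuGene 6) and harvested at 48 h. Cells are resuspended in PBS with 0.1% BSA and 25 µM rolipram, at 2500 cells/well. They are co-incubated with 10 µM forskolin and ligand (10 pM to 1 µM) for 30 min at room temperature. cAMP is measured by LANCE kit. Data are expressed as % of the 10 µM forskolin response.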

Adenosine receptor A2a [5] = target: T4, Adenosine receptor A2a (Homo sapiens, UniProt P29274); experiment: Agonist activity at human Adenosine A2A receptor expressed in yeast cells coexpressed with chimeric GPA1/Galphas at 100 uM after 16 hrs by beta-galactosidase reporter gene assay; type: cell-based
T4 sequence (P29274 whole entry): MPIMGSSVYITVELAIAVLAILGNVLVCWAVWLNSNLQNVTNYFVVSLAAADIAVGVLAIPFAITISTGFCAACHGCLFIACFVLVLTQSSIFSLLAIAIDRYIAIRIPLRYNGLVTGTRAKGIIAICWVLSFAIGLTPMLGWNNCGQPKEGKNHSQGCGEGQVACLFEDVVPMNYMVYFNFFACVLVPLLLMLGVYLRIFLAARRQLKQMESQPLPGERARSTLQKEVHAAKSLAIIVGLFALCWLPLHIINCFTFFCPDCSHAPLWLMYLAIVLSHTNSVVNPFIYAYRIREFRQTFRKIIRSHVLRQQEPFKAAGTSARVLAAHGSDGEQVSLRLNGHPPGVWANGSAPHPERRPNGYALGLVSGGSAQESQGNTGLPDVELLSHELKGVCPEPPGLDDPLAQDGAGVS
In short: (§2)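 Human receptor expressed from GAPDH promoter (p426-GPD) in Δfar1 FUS1-lacZ yeast with Gpa1p(1-467) carrying the 5 C-terminal Gα residues. Cells are grown overnight in SD-URA at 30°C, diluted 1:10 and grown 8 h. They are set to OD600 0.02 and given compound at 1% v/v DMSO for 16 h at 30°C. A2A strain is grown in SD-URA-HIS, with 5 mM 3-amino-triazole in treatment media. Read-out: ONPG, (OD430−OD620)/OD620.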

[6] = target: T1, Adenosine receptor A2b (Homo sapiens); experiment: Agonist activity at human Adenosine A2B receptor expressed in yeast cells coexpressed with chimeric GPA1/Galphas at 100 µM after 16 hrs by beta-galactosidase reporter gene assay; type: cell-based; in short: as §1
Adenosine receptor A2a [7] = target: T4, Adenosine receptor A2a
[8] = target: T2, Adenosine receptor A1 (Homo sapiens); experiment: Agonist activity at human Adenosine A1 receptor expressed in yeast cells coexpressed with chimeric GPA1/Galphai1 at 100 uM after 16 hrs by beta galactosidase reporter gene assay; type: cell-based; in short: as §2
Adenosine receptor A1 [9] = target: T5, Adenosine receptor A1 (Homo sapiens, UniProt P30542); experiment: Agonist activity at human Adenosine A1 receptor transfected in CHO-K1 cells assessed as inhibition of forskolin-stimulated cAMP production after 30 mins by multimode microplate reader analysis; type: functional, cell-based
T5 sequence (P30542 whole entry): T2 sequence (whole entry)

Adenosine receptor A1 [10] = target: T5, Adenosine receptor A1; experiment: Agonist activity at human Adenosine A1 receptor expressed in yeast cells coexpressed with chimeric GPA1/Galphai1 after 16 hrs by beta galactosidase reporter gene assay; type: cell-based
Adenosine receptor A2a [11] = target: T4, Adenosine receptor A2a; experiment: Agonist activity at human Adenosine A2A receptor expressed in yeast cells coexpressed with chimeric GPA1/Galphas after 16 hrs by beta-galactosidase reporter gene assay; type: cell-based
[12] = target: T1, Adenosine receptor A2b (Homo sapiens); experiment: (§3) Agonist activity at human Adenosine A2B receptor expressed in yeast cells coexpressed with chimeric GPA1/Galphas after 16 hrs by beta-galactosidase reporter gene assay; type: cell-based
In short: (§4)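 Yeast (Δfar1, FUS1-lacZ) express A2BR from the GAPDH promoter alongside Gpa1p/Gαs chimera. The OD600 is 0.02 and compound is added in 1% v/v DMSO for 16 h at 30°C. β-Galactosidase is read with ONPG at OD430, normalised as (OD430−OD620)/OD620. Three-parameter logistic fit gives EC50 and Emax. Data are from 5-8 independent experiments.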

[13] = target: T2, Adenosine receptor A1 (Homo sapiens); remark: listed apart in the source
[14] = target: T3, Adenosine receptor A3 (Homo sapiens); experiment: (§5) Agonist activity at human Adenosine A3 receptor transfected in CHO-K1 cells assessed as inhibition of forskolin-stimulated cAMP production after 30 mins by multimode microplate reader analysis; type: functional, cell-based
In short: (§6)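 CHO-K1 cells are transiently transfected with receptor (2 µg DNA, FuGene 6) and harvested at 48 h. They are co-incubated with 10 µM forskolin and ligand (10 pM to 1 µM) for 30 min at room temperature. cAMP is measured by LANCE kit. Data are expressed as % of the 10 µM forskolin response.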

Adenosine receptor A3 = target: T6, Adenosine receptor A3 (Homo sapiens, UniProt P0DMS8); experiment: as §5; type: functional, cell-based; in short: as §6
T6 sequence (P0DMS8 whole entry): T3 sequence (whole entry)

[15] = target: T1, Adenosine receptor A2b (Homo sapiens)
Adenosine receptor A2a [16] = target: T4, Adenosine receptor A2a; remark: listed apart in the source
Adenosine receptor A2b = target: T7, Adenosine receptor A2b (Homo sapiens, UniProt P29275); experiment: as §3; type: cell-based; in short: as §4
T7 sequence (P29275 whole entry): T1 sequence (whole entry)

SMILES	pKA [1]	Emax [2]	pKA [3]	Activity [4]	Activity (Adenosine receptor A2a [5])	Activity [6]	pKA (Adenosine receptor A2a [7])	Activity [8]	IC50 (Adenosine receptor A1 [9]) [nM]	EC50 (Adenosine receptor A1 [10]) [µM]	pEC50 (Adenosine receptor A2a [11])	pEC50 [12]	log(activity) [13]	pIC50 [14]	IC50 (Adenosine receptor A3) [nM]	log(activity) [15]	log(activity) (Adenosine receptor A2a [16])	EC50 (Adenosine receptor A2a [11]) [µM]	EC50 (Adenosine receptor A2b) [µM]
CCNC(=O)[C@H]1O[C@@H](n2cnc3c(N)nc(NCCc4ccc(CCC(=O)O)cc4)nc32)[C@H](O)[C@@H]1O	3.4	59.1%	2.1																
CCNC(=O)[C@H]1O[C@@H](n2cnc3c(N)ncnc32)[C@H](O)[C@@H]1O	4.2		4.4	-44.1%															
CCNC(=O)[C@H]1O[C@@H](n2cnc3c(N[C@H]4C[C@H]5CCC[C@@H](C4)N5C)ncnc32)[C@H](O)[C@@H]1O	inactive		inactive		inactive	inactive	inactive												
O[C@@H]1[C@H](O)[C@@H](CSc2ccccc2F)O[C@H]1n1cnc2c(NC34CC5CC(CC(C5)C3)C4)ncnc21	inactive		inactive			inactive		inactive											
CCNC(=O)[C@H]1O[C@@H](n2cnc3c(NC4C5CC6CC(C5)CC4C6)ncnc32)[C@H](O)[C@@H]1O (stereo not given in full)	inactive	inactive	2.4	inactive			inactive		0.398	15.8	inactive	inactive	2.4	inactive					
CN1[C@@H]2CCC[C@H]1C[C@@H](Nc1ncnc3c1ncn3[C@@H]1O[C@H](CSc3ccccc3F)[C@@H](O)[C@H]1O)C2	inactive		inactive		inactive	inactive	inactive	inactive											
CCNC(=O)[C@H]1O[C@@H](n2cnc3c(NC45CC6CC(CC(C6)C4)C5)ncnc32)[C@H](O)[C@@H]1O	inactive	inactive	4.2	inactive			inactive		2.88	3.98	inactive	inactive	1.2	inactive					
CCNC(=O)[C@H]1O[C@@H](n2cnc3c(NC45CC6CC(CC(O)(C6)C4)C5)ncnc32)[C@H](O)[C@@H]1O	inactive	inactive	3.5	-32.7%			inactive		37.2	100	inactive	inactive	1		79.4				
OC[C@H]1O[C@@H](n2cnc3c(N[C@@H]4CCC[C@H]4O)ncnc32)[C@H](O)[C@@H]1O	inactive	inactive	5.5	-35.1%			inactive		4.37	0.631	inactive	inactive	0.7		27.5				
OC[C@H]1O[C@@H](n2cnc3c(NC4CCCC4)nc(Cl)nc32)[C@H](O)[C@@H]1O	4.4	30.6%		-46.6%			4.7						0.6			3.5	-0.1		
OC[C@H]1O[C@@H](n2cnc3c(N[C@@H]4CCC[C@H]4OCc4ccccc4)ncnc32)[C@H](O)[C@@H]1O	inactive	inactive	4.9	inactive			inactive												
CCNC(=O)[C@H]1O[C@@H](n2cnc3c(N[C@@H]4CCC[C@H]4OCc4ccccc4)ncnc32)[C@H](O)[C@@H]1O	3.5	32.2%	4.3	-38%			3.9		0.0295	1			1.6		269	0.1	0.5	15.8	126
OC[C@H]1O[C@@H](n2cnc3c(NC45CC6CC(CC(C6)C4)C5)ncnc32)[C@H](O)[C@@H]1O	inactive	inactive	3	inactive			inactive		19.1	15.8	inactive	inactive	1.8	inactive					
Nc1ncnc2c1ncn2[C@@H]1O[C@H](CO)[C@@H](O)[C@H]1O	3.8	70.4%																	
CN1[C@@H]2CCC[C@H]1C[C@@H](Nc1ncnc3c1ncn3[C@@H]1O[C@H](CO)[C@@H](O)[C@H]1O)C2	inactive		inactive		inactive	inactive	inactive												
CCNC(=O)[C@H]1O[C@@H](n2cnc3c(N4[C@@H]5CCC[C@H]4C[C@H](N(C)C)C5)ncnc32)[C@H](O)[C@@H]1O	inactive		inactive		inactive	inactive	inactive	inactive											
CCNC(=O)[C@H]1O[C@@H](n2cnc3c(N4[C@@H]5CCC[C@H]4C[C@H](N)C5)ncnc32)[C@H](O)[C@@H]1O	inactive		inactive		inactive	inactive	inactive	inactive											
